According to ChEMBL document CHEMBL1135423, “Acyl-protected hydroxylamines as spin label generators for EPR brain imaging” (J Med Chem, 2002):

Columns and labels:
Format in all cases: ADME, organism-based
[1] = test system: Mus musculus; test: Biodistribution of compound (total concentration of both oxidized and reduced forms) in heart tissues, animals were sacrificed 60 minutes after dosing, in DMSO; details: in vivo, 1 h
In short: (§1)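 Female C3H HenMTV⁻ mice (6-8 weeks old, 22-25 g; three per time point) got one i.p. injection of 500 µL of 40 mM compound. They were euthanized at 10 or 60 min. Organs and blood were excised and homogenized separately in ice-cold PBS. One half of each homogenate received K₃[Fe(CN)₆] (final 1 mM) to oxidize hydroxylamine. Total nitroxide plus hydroxylamine was quantified by EPR signal intensity.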

[2] = test system: Mus musculus; test: Biodistribution in mice as total concentration of both oxidized and reduced forms in kidney and animals were sacrificed 10 minutes after ip dosing, in DMSO solution; details: in vivo
In short: (§2)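 Female C3H HenMTV⁻ mice (6-8 weeks old, 22-25 g; three per time point) were given an ip injection of 500 µL of 40 mM compound. They were euthanized at 10 or 60 min. Brain, heart, liver, kidney, spleen and blood were excised and each homogenized in ice-cold PBS. One half of each homogenate received K₃[Fe(CN)₆] (final 1 mM) to oxidize hydroxylamine to nitroxide. Total nitroxide plus hydroxylamine was read from EPR signal intensity.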

[3] = test system: Mus musculus; test: Biodistribution of compound (oxidized form) in heart tissue, animals were sacrificed 60 minutes after dosing, in DMSO solution; details: in vivo, 1 h
In short: (§3)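 In female C3H HenMTV⁻ mice (6-8 weeks, 22-25 g; three per time point), compound was injected ip as 500 µL of 40 mM solution. Animals were killed 10 or 60 min later. Brain, heart, liver, kidney, spleen and blood were removed and each homogenized in ice-cold PBS. Nitroxide (oxidized form) was quantified by EPR signal intensity in the half of each homogenate not treated with ferricyanide.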

[4] = test system: Mus musculus; test: Biodistribution of compound (total concentration of both oxidized and reduced forms) in kidney tissues, animals were sacrificed 60 minutes after dosing, in DMSO; details: in vivo, 1 h; in short: as §1
[5] = test system: Mus musculus; test: Biodistribution of compound (oxidized form) in blood tissues, animals were sacrificed 60 minutes after dosing, in DMSO solution; details: in vivo, 1 h; in short: as §3
[6] = test system: Mus musculus; test: Biodistribution of compound (total concentration of both oxidized and reduced forms) in blood tissues, animals were sacrificed 60 minutes after dosing, in DMSO; details: in vivo, 1 h; in short: as §1
[7] = test system: Mus musculus; test: Biodistribution of compound (oxidized form) in brain tissue, animals were sacrificed 10 minutes after dosing, in DMSO sol.; details: in vivo; in short: as §3
[8] = test system: Mus musculus; test: Biodistribution in mice as total concentration of both oxidized and reduced forms in liver and animals were sacrificed 10 minutes after ip administration in DMSO solution; details: in vivo; in short: as §2
[9] = test system: Mus musculus; test: Biodistribution in mice as total concentration of both oxidized and reduced forms in spleen and animals were sacrificed 10 minutes after ip dosing, in DMSO solution; details: in vivo; in short: as §2
[10] = test system: Mus musculus; test: Biodistribution of compound (oxidized form) in blood tissue, animals were sacrificed 10 minutes after dosing, in DMSO solution; details: in vivo; in short: as §3
[11] = test system: Mus musculus; test: Biodistribution of compound (total concentration of both oxidized and reduced forms) in heart tissues, animals were sacrificed 10 minutes after dosing, in DMSO; details: in vivo; in short: as §1
[12] = test system: Mus musculus; test: Biodistribution of compound (oxidized form) in brain tissue, animals were sacrificed 60 minutes after dosing, in DMSO solution; details: in vivo, 1 h; in short: as §3
[13] = test system: Mus musculus; test: Biodistribution of compound (total concentration of both oxidized and reduced forms) in spleen tissues, animals were sacrificed 60 minutes after dosing, in DMSO; details: in vivo, 1 h; in short: as §1
[14] = test system: Mus musculus; test: Biodistribution of compound (oxidized form) in liver tissues, animals were sacrificed 60 minutes after dosing, in DMSO solution; details: in vivo, 1 h; in short: as §3
[15] = test system: Mus musculus; test: Biodistribution of compound (oxidized form) in heart tissue, animals were sacrificed 10 minutes after dosing, in DMSO sol.; details: in vivo; in short: as §3
[16] = test system: Mus musculus; test: Biodistribution of compound (oxidized form) in spleen tissue, animals were sacrificed 10 minutes after dosing, in DMSO solution; details: in vivo; in short: as §3
[17] = test system: Mus musculus; test: Biodistribution of compound (total concentration of both oxidized and reduced forms) in liver tissues, animals were sacrificed 60 minutes after dosing, in DMSO; details: in vivo, 1 h; in short: as §1
[18] = test system: Mus musculus; test: Biodistribution in mice, total concentration of both oxidized and reduced forms in brain tissues, animals were sacrificed 60 minutes after dosing, in DMSO; details: in vivo, 1 h; in short: as §2
[19] = test system: Mus musculus; test: Biodistribution of compound (oxidized form) in spleen tissues, animals were sacrificed 60 minutes after dosing, in DMSO solution; details: in vivo, 1 h; in short: as §3
[20] = test system: Mus musculus; test: Biodistribution of compound (oxidized form) in brain tissues, animals were sacrificed 10 minutes after dosing, in DMSO solution; details: in vivo; in short: as §3
[21] = test system: Mus musculus; test: Biodistribution of compound (oxidized form) in kidney tissue, animals were sacrificed 10 minutes after dosing, in DMSO solution; details: in vivo; in short: as §3
[22] = test system: Mus musculus; test: Biodistribution in mice as total concentration of both oxidized and reduced forms in blood and animals were sacrificed 10 minutes after ip dosing, in DMSO solution; details: in vivo; in short: as §2
[23] = test system: Mus musculus; test: Biodistribution of compound (oxidized form) in kidney tissue, animals were sacrificed 60 minutes after dosing, in DMSO solution; details: in vivo, 1 h; in short: as §3
[24] = test system: Mus musculus; test: Biodistribution of compound (oxidized form) in liver tissue, animals were sacrificed 10 minutes after dosing, in DMSO sol.; details: in vivo; in short: as §3
[25] = species: Mus musculus; test: Biodistribution of compound (total concentration of both oxidized and reduced forms) in spleen; details: in vivo; in short: as §1
[26] = test system: Mus musculus; test: Biodistribution of compound (oxidized form) in spleen tissues, animals were sacrificed 60 minutes after dosing, in DMSO; details: in vivo, 1 h; in short: as §3
[27] = test system: Mus musculus; test: Biodistribution of compound (oxidized form) in blood tissues, animals were sacrificed 60 minutes after dosing, in DMSO; details: in vivo, 1 h; in short: as §3
[28] = species: Mus musculus; test: Biodistribution of compound (total concentration of both oxidized and reduced forms) in heart tissues; details: in vivo; in short: as §1
[29] = species: Mus musculus; test: Biodistribution of compound (oxidized form) in kidney tissue; details: in vivo; in short: as §3
[30] = species: Mus musculus; test: Biodistribution of compound (total concentration of both oxidized and reduced forms) in liver; details: in vivo; in short: as §1
[31] = test system: Mus musculus; test: Biodistribution of compound (total concentration of both oxidized and reduced forms) in kidney tissues, animals were sacrificed 60 minutes after dosing in DMSO; details: in vivo, 1 h; in short: as §1
[32] = species: Mus musculus; test: Biodistribution of compound (total concentration of both oxidized and reduced forms) in kidney; details: in vivo; in short: as §1
[33] = test system: Mus musculus; test: Biodistribution of compound (total concentration of both oxidized and reduced forms) in spleen tissues, animals were sacrificed 60 minutes after dosing in DMSO; details: in vivo, 1 h; in short: as §1
[34] = test system: Mus musculus; test: Biodistribution of compound (oxidized form) in kidney tissue, animals were sacrificed 60 minutes after dosing, in DMSO; details: in vivo, 1 h; in short: as §3
[35] = species: Mus musculus; test: Biodistribution of compound (oxidized form) in blood tissue; details: in vivo; in short: as §3
[36] = test system: Mus musculus; test: Biodistribution of compound (oxidized form) in heart tissue, animals were sacrificed 60 minutes after dosing, in DMSO; details: in vivo, 1 h; in short: as §3
[37] = species: Mus musculus; test: Biodistribution of compound (oxidized form) in spleen tissue; details: in vivo; in short: as §3
[38] = species: Mus musculus; test: Biodistribution of compound (oxidized form) in heart tissue of mice; details: in vivo; in short: as §3
[39] = species: Mus musculus; test: Biodistribution of compound (total concentration of both oxidized and reduced forms) in blood; details: in vivo; in short: as §1
[40] = species: Mus musculus; test: Biodistribution of compound (oxidized form) in brain tissue of mice; details: in vivo; in short: as §3
[41] = test system: Mus musculus; test: Biodistribution of compound (oxidized form) in liver tissues, animals were sacrificed 60 minutes after dosing, in DMSO; details: in vivo, 1 h; in short: as §3
[42] = test system: Mus musculus; test: Biodistribution of compound (oxidized form) in brain tissue, animals were sacrificed 60 minutes after dosing, in DMSO; details: in vivo, 1 h; in short: as §3
[43] = species: Mus musculus; test: Biodistribution of compound (oxidized form) in liver tissue; details: in vivo; in short: as §3
[44] = test system: Mus musculus; test: Biodistribution of compound (total concentration of both oxidized and reduced forms) in brain tissues, animals were sacrificed 60 minutes after dosing, in DMSO; details: in vivo, 1 h; in short: as §1
[45] = species: Mus musculus; test: Biodistribution of compound (total concentration of both oxidized and reduced forms) in brain tissues; details: in vivo; in short: as §1

COC(=O)C1CC(C)(C)N(OC(C)=O)C1(C)C (stereo not drawn)
Biodistribution [1]: 25 nM (g of tissue)-1 | Biodistribution [2]: 400 nM (g of tissue)-1 | Biodistribution [3]: 0 nM (g of tissue)-1 | Biodistribution [4]: 25 nM (g of tissue)-1 | Biodistribution [5]: 0 nM (g of tissue)-1 | Biodistribution [6]: 25 nM (g of tissue)-1 | Biodistribution [7]: 2 nM (g of tissue)-1 | Biodistribution [8]: 50 nM (g of tissue)-1 | Biodistribution [9]: 100 nM (g of tissue)-1 | Biodistribution [10]: 0 nM (g of tissue)-1 | Biodistribution [11]: 100 nM (g of tissue)-1 | Biodistribution [12]: 5 nM (g of tissue)-1 | Biodistribution [13]: 25 nM (g of tissue)-1 | Biodistribution [14]: 0 nM (g of tissue)-1 | Biodistribution [15]: 0 nM (g of tissue)-1 | Biodistribution [16]: 0 nM (g of tissue)-1 | Biodistribution [17]: 30 nM (g of tissue)-1 | Biodistribution [18]: 25 nM (g of tissue)-1 | Biodistribution [19]: 0 nM (g of tissue)-1 | Biodistribution [20]: 0 nM (g of tissue)-1 | Biodistribution [21]: 0 nM (g of tissue)-1 | Biodistribution [22]: 100 nM (g of tissue)-1 | Biodistribution [23]: 0 nM (g of tissue)-1 | Biodistribution [24]: 0 nM (g of tissue)-1

CC(=O)OCOC(=O)C1CC(C)(C)N(OC(C)=O)C1(C)C (stereo not drawn)
Biodistribution [1]: 250 nM (g of tissue)-1 | Biodistribution [25]: 750 nM (g of tissue)-1 | Biodistribution [26]: 20 nM (g of tissue)-1 | Biodistribution [27]: 20 nM (g of tissue)-1 | Biodistribution [28]: 250 nM (g of tissue)-1 | Biodistribution [29]: 50 nM (g of tissue)-1 | Biodistribution [30]: 250 nM (g of tissue)-1 | Biodistribution [6]: 400 nM (g of tissue)-1 | Biodistribution [31]: 2500 nM (g of tissue)-1 | Biodistribution [32]: 2500 nM (g of tissue)-1 | Biodistribution [33]: 150 nM (g of tissue)-1 | Biodistribution [34]: 40 nM (g of tissue)-1 | Biodistribution [35]: 50 nM (g of tissue)-1 | Biodistribution [36]: 5 nM (g of tissue)-1 | Biodistribution [17]: 250 nM (g of tissue)-1 | Biodistribution [37]: 40 nM (g of tissue)-1 | Biodistribution [38]: 10 nM (g of tissue)-1 | Biodistribution [39]: 750 nM (g of tissue)-1 | Biodistribution [40]: 0 nM (g of tissue)-1 | Biodistribution [41]: 20 nM (g of tissue)-1 | Biodistribution [42]: 0 nM (g of tissue)-1 | Biodistribution [43]: 100 nM (g of tissue)-1 | Biodistribution [44]: 0 nM (g of tissue)-1 | Biodistribution [45]: 0 nM (g of tissue)-1
